From ChEMBL document CHEMBL1123464, “Analogues of platelet activating factor. 5. Multiple oxygen substitution of the alkoxy chain” (J Med Chem, 1986) come the findings set out here.

For test [1], the species on record is Oryctolagus cuniculus. Put plainly: Compound was evaluated in rabbit-platelet rich plasma (PRP) for the maximum aggregation response observed at 1.9*10e-4 molar concentration. Format: functional.
For test [2], the species on record is Oryctolagus cuniculus. Put plainly: Compound was evaluated in rabbit-platelet rich plasma (PRP) for the molar concentration required to produce 50% of maximum aggregation. Type of test: functional. The method in brief:
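Rabbit platelet-rich plasma; aggregation dose-response curves over 10^-4 to 10^-9 M, two to six replicates per dose level; EC50 is the molar concentration giving 50% of the compound's own maximum aggregation; n counts independent curve determinations.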

The subject of test [3] is Rattus norvegicus. Kind of test: Compound was evaluated in spontaneous hypertensive rats (SHR) for the intravenous dose required to decrease mean arterial blood pressure (MABP) 50 mmHg. Format: functional, Artery. The gist of the method: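 Spontaneously hypertensive rats, intravenous dosing; mean arterial blood pressure monitored; dose lowering MABP by 50 mmHg extrapolated from the dose-response curve.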

A short description of test [4]: Ratio value is (MAPB/platelet EC50)*10e-8. Type of test: functional. The gist of the method: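 Selectivity index: intravenous hypotensive dose (SHR, 50 mmHg MABP drop) divided by rabbit PRP aggregation EC50; compared against racemic C16-PAF standard to judge separation of hypotensive and aggregatory effects.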
The species entered for test [5] is Oryctolagus cuniculus. Kind of test: Compound was evaluated in rabbit-platelet rich plasma (PRP) for the maximum aggregation response observed 6.8*10e-6 molar concentration. Format: functional.

`COCCOCCOCCCCCCCCOCC(COP(=O)([O-])OCC[N+](C)(C)C)OC(C)=O` (configuration not stated): in test [1], the Max aggregation turned out to be 67. Moreover, the EC50 in test [2] was 5300 nM. In test [3], this compound had a Dose of 0.0805 mg/kg. Also, the Ratio in test [4] was determined as 0.15.
Compound `CCCCCCCCCCOCCOCCOCC(COP(=O)([O-])OCC[N+](C)(C)C)OC(C)=O` (configuration not stated) displayed a Max aggregation in test [1] of 61. Also, the EC50 in test [2] came to 130 nM. The compound also returned a Dose in test [3] of 0.0129 mg/kg. Moreover, the Ratio in test [4] was 0.99.
For the compound `CCCCCCCCCCCCCCCCOCC(COP(=O)([O-])OCC[N+](C)(C)C)OC(C)=O` (configuration not stated) [PLATELET ACTIVATING FACTOR], the Max aggregation in test [5] is listed as 71. In addition, in test [2], the response was half-maximal at 26.5 nM (EC50). For the same compound, the Dose in test [3] is 0.00125 mg/kg. Further, the Ratio in test [4] was 0.47.

A word on the EC50: it is the concentration giving half of the maximal effect. The low end stands for an effect from little substance, the high end for a need for much substance.
